Assay outcomes (PubChem)
TMEM16A inh: TMEM16A chloride channel inhibitors, primary screen, cell-based, HTS; Anoctamin-1 (Mus musculus), Q8BHY3; HEK293 TMEM16A/YFP iodide influx fluorescence, ionomycin; normalized B-score (activity score, 25-100; higher = stronger inhibition) at 10 µM; 310,000 compounds, 1.2% hits; AID 588511, 2011;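 active = ratio plate-corrected score three or more library SD toward inhibition, starting fluorescence score within five deviations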;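 note: score derived from kinetic fluorescence span divided by baseline fluorescence per well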
TMEM16A act: TMEM16A chloride channel activators or potentiators, primary screen, cell-based, HTS. Anoctamin-1 (Mus musculus), Q8BHY3. HEK293 TMEM16A/YFP-H148Q/I152L, iodide quench fluorescence; active compounds read low. B-score at 10 µM. 340,000 compounds, 0.3% hits. AID 623877, 2012;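 active = fluorescence-ratio B-score plate-corrected deviation score at least 3 library SD below zero, with starting fluorescence score within 5 deviations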;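 note: channel opened by trigger with iodide after compound preincubation; score built on the fluorescence ratio of max minus min over baseline; more negative score means more quench and so TMEM16A activation or potentiation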
VIM-2 inhibitor: VIM-2 metallo-beta-lactamase inhibitors, primary screen, biochemical, epi-absorbance readout, Pseudomonas aeruginosa enzyme. purified VIM-2, nitrocefin hydrolysis, epi-absorbance fluorescence. inhibition, % at 5.6 µM. 290,000 compounds, 0.89% hits. AID 1527, 2009;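 active = inhibition above the mean of all tested compounds plus 3 SD, cutoff set per screening run, cut at about 7.5% in these data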;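 note: red hydrolysis product quenches plate fluorescence so inhibitors raise well fluorescence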
CHT inh: inhibitors of human choline transporter CHT. High affinity choline transporter 1 (Homo sapiens), Q9GZV3. CHT-expressing cells, membrane potential dye, choline response; active compounds read low. B-score at 10 µM. 310,000 compounds, 0.86% hits;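 active = B-score over 3 SD under the library average, and starting fluorescence ratio not unusually high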;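 note: choline stimulus applied at its EC90 after an EC20 pre-addition; B-score computed on integrated fluorescence ratio after choline addition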
CHT PAM: CHT positive allosteric modulators, primary screen, cell-based, membrane potential dye, choline EC20 | 310,000 compounds, 0.49% hits | CHT-expressing cells; active compounds read high; LV-AA mutant CHT in HEK293 cells | AID 488977, 2010 | B-score at 10 µM | High affinity choline transporter 1 (Homo sapiens), Q9GZV3;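 active = initial fluorescence not abnormally high and integrated response B-score, plate-corrected, over 3 SD above library mean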
IMP-1 inh-1: IMP-1 metallo-beta-lactamase inhibitors, primary screen, biochemical, epi-absorbance readout, Pseudomonas aeruginosa enzyme; AID 1556, 2009; metallo-beta-lactamase IMP-1 (Pseudomonas aeruginosa); inhibition, % at 5.6 µM; purified IMP-1, nitrocefin hydrolysis, epi-absorbance fluorescence; 290,000 compounds, 0.45% hits;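 active = inhibition above the mean plus 3 SD of all compounds in the same screening run, cut at about 4.5% in these data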
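System: purified IMP-1 / Input: IMP-1 dispensed at 0.2 nM / Medium: 50 mM HEPES pH 7.1, 50 µM ZnSO4, 0.05% Brij 35 / Timing: 15 min enzyme–compound preincubation, then 25 min nitrocefin reaction, 25 °C / Technique: plate fluorescence quenching by hydrolysis product, ex 480/em 530 nm / Repeats: singlicate testing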
IMP-1 inh-2: IMP-1 metallo-beta-lactamase inhibitors, confirmation, selectivity assay for selective VIM-2 inhibitor project, biochemical, epi-absorbance readout, triplicate. shares compounds with VIM-2 inhibitor. purified IMP-1, nitrocefin hydrolysis, epi-absorbance fluorescence. inhibition, % at 5.6 µM. 1,300 tested, under 10 active. AID 1856, 2009; call rule not given here
VIM-2 FRET ctr: VIM-2 inhibitors in FRET format, confirmation, artefact control for selective VIM-2 inhibitor project, biochemical, epi-absorbance artifact exclusion. shares compounds with VIM-2 inhibitor. purified VIM-2, CCF2 FRET substrate hydrolysis. inhibition, % at 5.6 µM. 1,300 compounds, 23% hits. AID 1857, 2009;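 active = inhibition above the mean of all tested compounds plus 3 SD, cut at about 19% in these data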
TEM-1 inh: TEM-1 serine beta-lactamase inhibitors, counter-screen for VIM-2 inhibitor project, biochemical, epi-absorbance, HTS; shares compounds with VIM-2 inhibitor; Purified TEM-1, nitrocefin hydrolysis, epi-absorbance fluorescence; inhibition, % at 5.6 µM; 1,300 compounds, 3% hits;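 active = inhibition above that campaign's mean inhibition plus 3 SD, cut at about 0.46% in these data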
VIM-2 inh conf: VIM-2 metallo-beta-lactamase inhibitors, confirmation, biochemical, epi-absorbance, hits shared with IMP-1 screen; shares compounds with VIM-2 inhibitor; purified VIM-2, nitrocefin hydrolysis; inhibition, % at 5.6 µM; 1,300 compounds, 96% hits; AID 2187, 2009;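 active = inhibition of the VIM-2 beta-lactamase enzyme above about 11% from the earlier first-round screen, limit read from the data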
Numbers stand for hits; - = inactive; . = no result shown. A selection: hits, their analogues and other compounds. The true share with any hit is near 3.4%.

SMILES	TMEM16A inh	TMEM16A act	VIM-2 inhibitor	CHT inh	CHT PAM	IMP-1 inh-1	IMP-1 inh-2	VIM-2 FRET ctr	TEM-1 inh	VIM-2 inh conf
C[C@@H](NC(=O)c1[nH]cnc1C(=O)Nc1ccon1)c1ccccc1	.	-	.	.	.	.	.	.	.	.
COc1ccc(N(CCCN2C(=O)c3cccc4cccc(c34)C2=O)C(=O)c2cccnc2)cc1	-	-	-	-	-	-	.	.	.	.
CN1C(=O)C(CC(=O)NCCc2ccccc2)N(NC(=O)c2cccc(F)c2)C1=S (stereo unspecified)	-	-	-	-	-	-	.	.	.	.
COC(=O)C(Cc1ccccc1)NCC(=O)Nc1cccc(Cl)c1C (stereo unspecified)	-	-	-	-	-	-	.	.	.	.
CC1CCN(CC(=O)n2c3c(c4ccccc42)CCCC3)CC1	-	-	18	-	-	-	-	-	-	-
CCOc1ccccc1C(=O)NC(C(=O)NCCc1ccccn1)C(C)C (stereo unspecified)	.	-	.	.	.	.	.	.	.	.
Oc1c(CN2CCCCC2)ccc2cccnc12	.	-	.	.	.	.	.	.	.	.
Cc1cc(C)c2c(c1)c1nnc(SCCN3CCOCC3)nc1n2C	.	-	23.4	.	.	-	-	-	-	30.7
CCc1nc(Nc2ccc(N3CCN(C(C)=O)CC3)cc2)c2oc3ccccc3c2n1	-	-	82	-	-	-	-	-	-	84
Cc1cc(-c2csc(NC(=O)c3ccc(=O)[nH]c3)n2)c(C)n1Cc1ccccc1	-	-	-	-	-	-	.	.	.	.
COc1ccc(S(=O)(=O)/N=C2/NC(=O)/C(=C\c3cc(OC)c(OC)cc3[N+](=O)[O-])S2)cc1	-	-	-	-	-	-	.	.	.	.
Cc1c(OC(C)C(=O)NCCCn2ccnc2)ccc2c3c(c(=O)oc12)CCC3 (stereo unspecified)	-	-	48.7	-	-	-	-	-	-	64.3
COc1ccc2c(c1)oc(=O)c1ccccc12	-	-	8.3	-	-	-	-	-	-	15.1
COc1ccc(C(=O)C2CCCN(C(=O)c3cc(C)nc(C)n3)C2)cc1OC (stereo unspecified)	-	-	-	-	-	-	.	.	.	.
NC(=S)NNc1cccc2cccnc12	-	-	18.1	-	-	-	-	-	-	14.8
CCOC(=O)C1C(=O)NC(C(=O)OCC)(C(=O)OCC)C1CC (stereo unspecified)	.	-	.	.	.	.	.	.	.	.
COc1ccc(S(=O)(=O)Nc2c(NC3CCCCC3)c3ccccc3oc2=O)cc1OC	-	-	-	-	-	-	.	.	.	.
Cc1cc(=O)oc2c3c(cc(OCC(=O)N[C@@H](Cc4ccccc4)C(=O)O)c12)OC(C)(C)CC3	-	-	21.8	-	-	-	-	40.0	-	25.1
CCOc1ccccc1C(=O)NC(C(=O)N(C)c1c(N)n(Cc2ccccc2)c(=O)[nH]c1=O)C(C)C (stereo unspecified)	.	-	.	.	.	.	.	.	.	.
CCn1c2ccc(C)cc2c2nnc(SCCN3CCCCC3)nc21	-	.	26.4	-	-	-	-	-	-	34.8
Cc1c(OCC(=O)NC2CC(C)(C)NC(C)(C)C2)ccc2c1oc(=O)c1ccccc12	-	-	27.4	-	-	-	-	-	-	39.7
Cc1ccc(S(=O)(=O)N(C)C)cc1NC(=O)COC(=O)c1ccc2ccccc2n1	.	-	.	.	.	.	.	.	.	.
